Assays:
[1] = Modulation of gamma secretase in CHO-2B7 cells assessed as reduction in amyloid beta 42 level after 5 hrs by MSD ELISA; assay type: cell-based; details: Cricetulus griseus, CHO-2B7, 5 h
Liver microsomes = experiment: Metabolic stability in human liver microsomes at 1 uM after 60 mins by LC/MS/MS analysis; details: 1 h
CHO-2B7 [2] = experiment: Modulation of gamma secretase in CHO-2B7 cells assessed as reduction in amyloid beta 40 level at 4 uM after 5 hrs by MSD ELISA; assay type: cell-based; design: scale not given: the % may be the effect or the level left; details: Cricetulus griseus
[3] = Metabolic stability in human liver microsomes assessed as compound remaining at 1 uM at 60 mins by LC/MS/MS analysis in presence of NADPH; assay type: ADME, Microsome; details: read-out: Stability
[4] = Modulation of gamma secretase in CHO-2B7 cells assessed as reduction in amyloid beta 40 level after 5 hrs by MSD ELISA; assay type: cell-based; details: Cricetulus griseus, CHO-2B7, 5 h
[5] = Metabolic stability in human liver microsomes assessed as compound remaining at 1 uM at 60 mins by LC/MS/MS analysis in absence of NADPH; assay type: ADME, Microsome; details: liver microsomes, read-out: Stability
In short: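 Human liver microsomes were run without NADPH as a qualitative read of susceptibility to enzymatic hydrolysis. The read-out was percent parent remaining at 60 min.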

CHO-2B7 [6] = experiment: Modulation of gamma secretase in CHO-2B7 cells assessed as reduction in amyloid beta 40 level at 4 mM after 5 hrs by MSD ELISA; assay type: cell-based; design: scale not given: the % may be the effect or the level left; details: Cricetulus griseus
[7] = Modulation of gamma-secretase assessed as increase in amyloid beta 38 level at 800 nM by cell based assay relative to control
[8] = Modulation of gamma-secretase assessed as reduction in amyloid beta 40 level by cell based assay
[9] = Modulation of gamma-secretase assessed as reduction in amyloid beta 42 level by cell based assay
CHO-2B7 [10] = experiment: Modulation of gamma secretase in CHO-2B7 cells assessed as reduction in amyloid beta 40 level at 100 uM after 5 hrs by MSD ELISA; assay type: cell-based; design: scale not given: the % may be the effect or the level left; details: Cricetulus griseus
[11] = Plasma concentration in CD1 mouse at 1 mg/kg, iv at 6 hrs
[12] = Ratio of drug uptake in brain to plasma in CD1 mouse at 1 mg/kg, iv at 6 hrs; details: brain and plasma
CHO-2B7 [13] = experiment: Modulation of gamma secretase in CHO-2B7 cells assessed as reduction in amyloid beta 40 level at 20 uM after 5 hrs by MSD ELISA; assay type: cell-based; design: scale not given: the % may be the effect or the level left; details: Cricetulus griseus
[14] = Drug uptake in CD1 mouse brain at 1 mg/kg, iv at 6 hrs
[15] = Ratio of drug uptake in brain to plasma in CD1 mouse at 3 mg/kg, iv at 6 hrs; assay type: ADME, organism-based; design: dose 3 mg/kg, route intravenous; details: brain and plasma, read-out: BPR
In short: (§1)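 CD-1 mice dosed by the IV route. Plasma and brain drug concentrations were measured at 6 h post dose, or at 2 h for one analogue. The brain-to-plasma ratio was calculated from these concentrations and used to rank CNS penetration.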

[16] = Drug uptake in CD1 mouse brain at 3 mg/kg, iv at 6 hrs; assay type: ADME, organism-based; design: dose 3 mg/kg, route intravenous; details: read-out: Drug uptake; in short: as §1
[17] = Plasma concentration in CD1 mouse at 3 mg/kg, iv at 6 hrs; assay type: ADME, organism-based; design: dose 3 mg/kg, route intravenous; in short: as §1

| Structure (SMILES) | IC50 [1] | Stability (Liver microsomes) | IC50 [4] | remaining at 1 h, 1 µM [5] | further results |
| --- | --- | --- | --- | --- | --- |
| CCO[C@@H]([C@H]1C[C@@H](C)[C@H]2[C@H](O1)[C@H](O)[C@@]1(C)[C@@H]3CC[C@H]4C(C)(C)[C@@H](OC(=O)NCCN5CCC5)CC[C@@]45C[C@@]35CC[C@]21C)C(C)(C)O | 0.22 µM | Stable | – | – | Activity (CHO-2B7 [2]): 41% |
| CC(=O)O[C@@H]([C@H]1C[C@@H](C)[C@H]2[C@H](O1)[C@H](O)[C@@]1(C)[C@@H]3CC[C@H]4C(C)(C)[C@@H](O[C@H]5CNCCO5)CC[C@@]45C[C@@]35CC[C@]21C)C(C)(C)O | 0.07 µM | – | 2.2 µM | 7% | remaining at 1 h, 1 µM [3]: 3% |
| CCO[C@@H]([C@H]1C[C@@H](C)[C@H]2[C@H](O1)[C@H](O)[C@@]1(C)[C@@H]3CC[C@H]4C(C)(C)[C@@H](O[C@H]5CN(CC(=O)N(C)C)CCO5)CC[C@@]45C[C@@]35CC[C@]21C)C(C)(C)O | 0.27 µM | Stable | – | – | Activity (CHO-2B7 [6]): 38% |
| CC(C)C[C@H](C(=O)O)c1cc(-c2ccc(C(F)(F)F)cc2)cc(-c2ccc(C(F)(F)F)cc2)c1 | – | – | – | – | Activity [7]: 240%; IC50 [8]: 9.1 µM; IC50 [9]: 0.26 µM |
| CC(=O)OC[C@H]1C[C@@H](C)[C@H]2[C@H](O1)[C@H](O)[C@@]1(C)[C@@H]3CC[C@H]4C(C)(C)[C@@H](O[C@H]5CN(C(=O)CC6CC6)CCO5)CC[C@@]45C[C@@]35CC[C@]21C | 0.24 µM | – | – | 23% | Activity (CHO-2B7 [10]): 66% |
| CC(=O)O[C@@H]([C@H]1C[C@@H](C)[C@H]2[C@H](O1)[C@H](O)[C@@]1(C)[C@@H]3CC[C@H]4C(C)(C)[C@@H](OC(=O)NC5CNC5)CC[C@@]45C[C@@]35CC[C@]21C)C(C)(C)O | 0.047 µM | – | 15 µM | 21% | IC50 [9]: 0.047 µM |
| CCO[C@@H]([C@H]1C[C@@H](C)[C@H]2[C@H](O1)[C@H](O)[C@@]1(C)[C@@H]3CC[C@H]4C(C)(C)[C@@H](O[C@H]5CN(CC(F)F)CCO5)CC[C@@]45C[C@@]35CC[C@]21C)C(C)(C)O | 0.54 µM | Stable | – | – | Activity (CHO-2B7 [6]): 37% |
| CC(=O)O[C@@H]([C@H]1C[C@@H](C)[C@H]2[C@H](O1)[C@H](O)[C@@]1(C)[C@@H]3CC[C@H]4C(C)(C)[C@@H](O[C@@H]5OC[C@@H](O)[C@H](O)[C@H]5O)CC[C@@]45C[C@@]35CC[C@]21C)C(C)(C)O | – | – | – | – | IC50 [9]: 0.06 µM |
| CCO[C@@H]([C@H]1C[C@@H](C)[C@H]2[C@H](O1)[C@H](O)[C@@]1(C)[C@@H]3CC[C@H]4C(C)(C)[C@@H](OC(=O)N5CCN(CCOC)CC5)CC[C@@]45C[C@@]35CC[C@]21C)C(C)(C)O | 0.32 µM | Stable | – | – | concentration at 6 h [11]: 261 nM; Kp at 6 h [12]: 0.03; Activity (CHO-2B7 [13]): 51%; concentration at 6 h [14]: 8 nM |
| CCO[C@@H]([C@H]1C[C@@H](C)[C@H]2[C@H](O1)[C@H](O)[C@@]1(C)[C@@H]3CC[C@H]4C(C)(C)[C@@H](O[C@H]5CNCCO5)CC[C@@]45C[C@@]35CC[C@]21C)C(C)(C)O | 0.091 µM | Stable | 1.4 µM | 28% | Kp at 6 h [15]: 1.67; concentration at 6 h [16]: 320 nM; concentration at 6 h [17]: 192 nM |
| C[C@@H]1C[C@H]([C@H](O)C(C)(C)O)O[C@H]2[C@H]1[C@@]1(C)CC[C@@]34C[C@@]35CC[C@H](O[C@H]3CNCCO3)C(C)(C)[C@@H]5CC[C@H]4[C@]1(C)[C@H]2O | 1.6 µM | – | – | 112% | remaining at 1 h, 1 µM [3]: 40% |
| CCO[C@@H]([C@H]1C[C@@H](C)[C@H]2[C@H](O1)[C@H](O)[C@@]1(C)[C@@H]3CC[C@H]4C(C)(C)[C@@H](O[C@H]5CN(C6COC6)CCO5)CC[C@@]45C[C@@]35CC[C@]21C)C(C)(C)O | 0.27 µM | Stable | 4.6 µM | 94% | Kp at 6 h [15]: 0.5; concentration at 6 h [16]: 12 nM; concentration at 6 h [17]: 24 nM |
| CC(=O)O[C@@H]([C@H]1C[C@@H](C)[C@H]2[C@H](O1)[C@H](O)[C@@]1(C)[C@@H]3CC[C@H]4C(C)(C)[C@@H](O[C@H]5CN([C@H]6CCNC6=O)CCO5)CC[C@@]45C[C@@]35CC[C@]21C)C(C)(C)O | 0.17 µM | – | – | 3% | remaining at 1 h, 1 µM [3]: 63% |
| COc1cc(/C=C2\CCCN([C@@H](C)c3ccc(F)cc3)C2=O)ccc1-n1cnc(C)c1 | – | – | – | – | Activity [7]: 280%; IC50 [8]: 0.28 µM; IC50 [9]: 0.062 µM |
| CCO[C@@H]([C@H]1C[C@@H](C)[C@H]2[C@H](O1)[C@H](O)[C@@]1(C)[C@@H]3CC[C@H]4C(C)(C)[C@@H](O[C@H]5CN(CC(=O)N6CCC6)CCO5)CC[C@@]45C[C@@]35CC[C@]21C)C(C)(C)O | 0.25 µM | Stable | – | – | Activity (CHO-2B7 [6]): 39% |
| CCO[C@@H]([C@H]1C[C@@H](C)[C@H]2[C@H](O1)[C@H](O)[C@@]1(C)[C@@H]3CC[C@H]4C(C)(C)[C@@H](O[C@H]5CN(C)CCO5)CC[C@@]45C[C@@]35CC[C@]21C)C(C)(C)O | 0.25 µM | Stable | 4.5 µM | – | concentration at 6 h [11]: 21 nM; Kp at 6 h [12]: 0.76; concentration at 6 h [14]: 16 nM |
| CCO[C@@H]([C@H]1C[C@@H](C)[C@H]2[C@H](O1)[C@H](O)[C@@]1(C)[C@@H]3CC[C@H]4C(C)(C)[C@@H](OC(=O)N5CCN(C)CC5)CC[C@@]45C[C@@]35CC[C@]21C)C(C)(C)O | 0.068 µM | Stable | 5 µM | – | concentration at 6 h [11]: 95 nM; Kp at 6 h [12]: 0.13; concentration at 6 h [14]: 12 nM |
| CC(C)[C@@H](OC(=O)N1CCC1)[C@H]1C[C@@H](C)[C@H]2[C@H](O1)[C@H](O)[C@@]1(C)[C@@H]3CC[C@H]4C(C)(C)[C@@H](OC(=O)N5CCN(C)CC5)CC[C@@]45C[C@@]35CC[C@]21C | 0.17 µM | Stable | 8.2 µM | – | concentration at 6 h [11]: 450 nM; Kp at 6 h [12]: 0.03; concentration at 6 h [14]: 14 nM |
| CC(C)CC[C@H](c1ccc(Cl)cc1)N1CC[C@@H](CC(=O)O)C[C@H]1c1ccc(C(F)(F)F)cc1 | – | – | – | – | Activity [7]: 280%; IC50 [8]: 8.4 µM; IC50 [9]: 0.1 µM |
| CC(=O)O[C@@H]([C@H]1C[C@@H](C)[C@H]2[C@H](O1)[C@H](O)[C@@]1(C)[C@@H]3CC[C@H]4C(C)(C)[C@@H](O[C@H]5CN(C6COC6)CCO5)CC[C@@]45C[C@@]35CC[C@]21C)C(C)(C)O | 0.17 µM | – | – | 1% | remaining at 1 h, 1 µM [3]: 1%; Activity (CHO-2B7 [13]): 35% |
| CCO[C@@H]([C@H]1C[C@@H](C)[C@H]2[C@H](O1)[C@H](O)[C@@]1(C)[C@@H]3CC[C@H]4C(C)(C)[C@@H](OC(=O)N(C)C5CN(C)C5)CC[C@@]45C[C@@]35CC[C@]21C)C(C)(C)O | 0.061 µM | Stable | 4.3 µM | – | concentration at 6 h [11]: 566 nM; Kp at 6 h [12]: 0.1; concentration at 6 h [14]: 56 nM |
| C[C@@H]1C[C@H]([C@H](O)C(C)(C)O)O[C@H]2[C@H]1[C@@]1(C)CC[C@@]34C[C@@]35CC[C@H](O[C@H]3CN(C6COC6)CCO3)C(C)(C)[C@@H]5CC[C@H]4[C@]1(C)[C@H]2O | ≥ 20 µM | – | – | 107% | remaining at 1 h, 1 µM [3]: 81% |

— ChEMBL document CHEMBL2203235, “Optimization of a natural product-based class of γ-secretase modulators” (J Med Chem, 2012)
